ChEMBL document CHEMBL1154472, “Synthesis and anti-HIV-1 integrase activities of 3-aroyl-2,3-dihydro-1,1-dioxo-1,4,2-benzodithiazines” (Eur J Med Chem, 2009)

What was measured:
[1] = biological target: T1, Human immunodeficiency virus type 1 integrase (Human immunodeficiency virus 1, UniProt Q7ZJM1); assay: Inhibition of HIV1 integrase 3'-end processing activity
Outline: (§1)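 Wild-type HIV-1 IN, expressed in E. coli BL21(DE3)pLysS after 1 mM IPTG induction, was preincubated at 200 nM final with inhibitor at 30 °C for 30 min. The buffer held 50 mM NaCl, HEPES pH 7.5, 10% glycerol, 7.5 mM MnCl2, 0.1 mg/ml BSA, 10 mM 2-mercaptoethanol, 10% DMSO and 25 mM MOPS pH 7.2. IC50 was taken from the reaction.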

[2] = biological target: T1, Human immunodeficiency virus type 1 integrase; assay: Inhibition of HIV1 integrase strand transfer activity; outline: as §1
[3] = biological target: T2, Human immunodeficiency virus type 1 integrase (Human immunodeficiency virus 1, UniProt Q7ZJM1, Y99S); assay: Inhibition of HIV1 integrase Y99S mutant 3'-end processing activity
[4] = biological target: T2, Human immunodeficiency virus type 1 integrase; assay: Inhibition of HIV1 integrase Y99S mutant strand transfer activity
[5] = biological target: T3, Human immunodeficiency virus type 1 integrase (Human immunodeficiency virus 1, UniProt Q7ZJM1, H114A); assay: Inhibition of HIV1 integrase H114A mutant 3'-end processing activity
[6] = biological target: T3, Human immunodeficiency virus type 1 integrase; assay: Inhibition of HIV1 integrase H114A mutant strand transfer activity
[7] = biological target: T1, Human immunodeficiency virus type 1 integrase; assay: Inhibition of HIV1 integrase 3'-end processing activity in presence of magnesium
Outline: (§2)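 Wild-type HIV-1 IN (200 nM final), expressed in E. coli BL21(DE3)pLysS, was preincubated with inhibitor for 30 min at 30 °C in HEPES/MOPS buffer containing glycerol, BSA and 10% DMSO, with Mg2+ as the cofactor. IC50 was derived.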

[8] = biological target: T1, Human immunodeficiency virus type 1 integrase; assay: Inhibition of HIV1 integrase strand transfer activity in presence of magnesium; outline: as §2

T3 sequence (Q7ZJM1 entry or part of it H114A): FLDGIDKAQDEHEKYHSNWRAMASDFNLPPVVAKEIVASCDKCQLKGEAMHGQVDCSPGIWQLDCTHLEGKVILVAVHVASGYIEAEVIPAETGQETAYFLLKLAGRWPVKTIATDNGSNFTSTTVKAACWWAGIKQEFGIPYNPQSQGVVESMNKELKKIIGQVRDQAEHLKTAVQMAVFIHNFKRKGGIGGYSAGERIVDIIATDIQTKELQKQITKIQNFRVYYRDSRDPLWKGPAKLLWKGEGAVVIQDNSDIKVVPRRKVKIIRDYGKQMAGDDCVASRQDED
T2 sequence (Q7ZJM1 entry or part of it Y99S): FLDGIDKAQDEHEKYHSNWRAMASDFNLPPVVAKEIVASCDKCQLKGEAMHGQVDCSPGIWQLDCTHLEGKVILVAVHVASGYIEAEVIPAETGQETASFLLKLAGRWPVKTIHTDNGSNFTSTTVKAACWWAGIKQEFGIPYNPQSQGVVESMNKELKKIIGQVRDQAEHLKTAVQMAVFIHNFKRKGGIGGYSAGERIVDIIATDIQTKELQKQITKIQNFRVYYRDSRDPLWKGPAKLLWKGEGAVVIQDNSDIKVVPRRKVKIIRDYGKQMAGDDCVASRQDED
T1 sequence (Q7ZJM1 whole entry): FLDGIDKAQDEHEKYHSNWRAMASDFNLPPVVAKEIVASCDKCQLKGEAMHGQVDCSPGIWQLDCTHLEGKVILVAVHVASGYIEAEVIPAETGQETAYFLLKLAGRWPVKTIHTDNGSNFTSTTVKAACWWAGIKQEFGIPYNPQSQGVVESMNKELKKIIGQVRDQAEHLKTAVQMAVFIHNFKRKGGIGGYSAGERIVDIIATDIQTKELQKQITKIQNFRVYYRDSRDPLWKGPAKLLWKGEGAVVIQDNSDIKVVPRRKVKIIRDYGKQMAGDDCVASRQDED

SMILES	IC50 [1] [µM]	IC50 [2] [µM]	IC50 [3] [µM]	IC50 [4] [µM]	IC50 [5] [µM]	IC50 [6] [µM]	IC50 [7] [µM]	IC50 [8] [µM]
O=C(C1=NS(=O)(=O)c2ccc(Cl)cc2S1)c1ccc(Cl)c(Cl)c1	61.2	124	90	20	18	18		
O=C(c1ccc(Cl)c(Cl)c1)C1NS(=O)(=O)c2ccc(Cl)cc2S1 (centres undefined)	9	5	90	20	18	18	58	25
Cc1cc2c(cc1Cl)SC(C(=O)c1ccc(Cl)cc1)=NS2(=O)=O	30	65	90	20	18	16		
Cc1cc(Cl)cc2c1S(=O)(=O)NC(C(=O)c1ccc3ccccc3c1)S2 (centres undefined)	9	6	70	23	33	23	83	51
Cc1cc2c(cc1Cl)SC(C(=O)c1ccc(Cl)cc1)NS2(=O)=O (centres undefined)	6	4	90	20	18	16	63	40
O=C(C1=NS(=O)(=O)c2ccc(Cl)cc2S1)c1ccc2ccccc2c1	8	8	100	15	9	15		
O=C(c1ccc2ccccc2c1)C1NS(=O)(=O)c2ccc(Cl)cc2S1 (centres undefined)	8	3	100	15	9	15	55	28
Cc1cc2c(cc1Cl)SC(C(=O)c1ccccc1)=NS2(=O)=O	12	12	90	18	15	9		
Cc1cc(Cl)cc2c1S(=O)(=O)N=C(C(=O)c1ccc3ccccc3c1)S2	22	7	70	23	33	23		
O=C(c1ccc(Cl)cc1)C1NS(=O)(=O)c2ccc(Cl)cc2S1 (centres undefined)	8	4	100	20	20	18	51	25
Cc1cc2c(cc1Cl)SC(C(=O)c1ccccc1)NS2(=O)=O (centres undefined)	7	5	90	18	15	9	60	27
O=C(C1=NS(=O)(=O)c2ccc(Cl)cc2S1)c1ccc(Cl)cc1	100	90	100	20	20	18		

The next lines start with results.

IC50 [1] [µM]	IC50 [2] [µM]	SMILES	IC50 [3] [µM]	IC50 [4] [µM]	IC50 [5] [µM]	IC50 [6] [µM]	IC50 [7] [µM]	IC50 [8] [µM]
38	17	COc1ccc(C(=O)C2NS(=O)(=O)c3cc(C)c(Cl)cc3S2)cc1 (centres undefined)						
20	14	Cc1cc(Cl)cc2c1S(=O)(=O)NC(C(=O)c1ccc(Cl)c(Cl)c1)S2 (centres undefined)						
30	30	Cc1cc2c(cc1Cl)SC(C(=O)c1ccc(Br)cc1)=NS2(=O)=O						
30	33	COc1ccc(C(=O)C2=NS(=O)(=O)c3cc(C)c(Cl)cc3S2)cc1						
15	7	Cc1cc2c(cc1Cl)SC(C(=O)c1ccc(Cl)c(Cl)c1)=NS2(=O)=O						
22	25	Cc1cc(Cl)cc2c1S(=O)(=O)N=C(C(=O)c1ccc(Cl)cc1)S2						
57	50	Cc1cc2c(cc1Cl)SC(C(=O)c1cccc([N+](=O)[O-])c1)=NS2(=O)=O						
57	30	Cc1cc2c(cc1Cl)SC(C(=O)c1ccc3ccccc3c1)NS2(=O)=O (centres undefined)						
22	15	O=C(c1ccc(Cl)c(Cl)c1)C1NS(=O)(=O)c2ccccc2S1 (centres undefined)						
20	10	Cc1cc2c(cc1Cl)SC(C(=O)c1ccc(Cl)c(Cl)c1)NS2(=O)=O (centres undefined)						
28	3	Cc1cc2c(cc1Cl)SC(C(=O)c1ccc3ccccc3c1)=NS2(=O)=O						
17	25	Cc1cc(Cl)cc2c1S(=O)(=O)N=C(C(=O)c1ccc(Cl)c(Cl)c1)S2						
4	3	Cc1cc2c(cc1Cl)SC(C(=O)c1ccc(Br)cc1)NS2(=O)=O (centres undefined)						
32	28	Cc1cc2c(cc1Cl)SC(C(=O)c1cccc([N+](=O)[O-])c1)NS2(=O)=O (centres undefined)						
23	14	Cc1cc(Cl)cc2c1S(=O)(=O)NC(C(=O)c1ccc(Cl)cc1)S2 (centres undefined)						
